Assay [1] concerns the target T1, Proprotein convertase subtilisin/kexin type 6 (Homo sapiens, UniProt P29122).
T1 sequence (P29122 whole entry): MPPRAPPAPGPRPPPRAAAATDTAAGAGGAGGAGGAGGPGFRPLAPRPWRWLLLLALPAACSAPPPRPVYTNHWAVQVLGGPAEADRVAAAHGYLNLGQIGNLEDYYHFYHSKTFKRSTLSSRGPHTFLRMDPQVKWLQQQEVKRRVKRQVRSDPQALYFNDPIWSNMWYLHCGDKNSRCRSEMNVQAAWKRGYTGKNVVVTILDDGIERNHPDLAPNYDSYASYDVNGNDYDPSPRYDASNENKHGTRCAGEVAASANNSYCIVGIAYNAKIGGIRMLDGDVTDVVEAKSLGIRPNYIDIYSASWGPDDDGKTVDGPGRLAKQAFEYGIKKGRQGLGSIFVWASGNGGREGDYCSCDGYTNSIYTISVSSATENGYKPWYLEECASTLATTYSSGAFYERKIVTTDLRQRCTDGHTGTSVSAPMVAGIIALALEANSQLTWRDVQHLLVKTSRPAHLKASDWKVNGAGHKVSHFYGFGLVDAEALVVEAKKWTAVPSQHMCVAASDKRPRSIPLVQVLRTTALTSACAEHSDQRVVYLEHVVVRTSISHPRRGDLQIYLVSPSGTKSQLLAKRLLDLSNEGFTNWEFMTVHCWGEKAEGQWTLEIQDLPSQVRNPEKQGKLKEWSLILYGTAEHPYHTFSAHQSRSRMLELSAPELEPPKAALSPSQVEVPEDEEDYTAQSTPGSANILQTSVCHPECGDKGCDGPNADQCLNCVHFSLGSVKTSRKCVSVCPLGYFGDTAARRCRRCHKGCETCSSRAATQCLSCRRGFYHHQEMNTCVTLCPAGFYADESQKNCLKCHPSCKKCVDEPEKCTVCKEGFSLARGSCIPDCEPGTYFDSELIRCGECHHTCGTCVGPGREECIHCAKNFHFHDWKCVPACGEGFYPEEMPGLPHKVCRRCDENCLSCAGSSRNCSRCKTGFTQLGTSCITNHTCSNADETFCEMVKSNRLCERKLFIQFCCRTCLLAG
Nature of the assay: Inhibition of recombinant human PACE4 expressed in drosophila S2 cells using pyrGlu-Arg-Thr-Lys-Arg-7-amido-4-methylcoumarin as substrate after 60 mins by spectrofluorometry method. Type of assay: cell-based. The method in brief:
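Human recombinant purified PACE4 at 2 units/100 µL (20.18 nM), in 20 mM BisTris pH 6.5, 1 mM CaCl2, 1.8 mg/mL BSA. Substrate 100 µM, KM 4.035 µM. Inhibitor 1 nM to 10 µM; 60 min at 37°C. Fluorescence ex 370 / em 460 nm. Ki by Morrison tight-binding equation; three independent experiments, mean ± SD.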

In assay [2] the target is Furin (Homo sapiens, UniProt P09958). Nature of the assay: Inhibition of recombinant human furin expressed in drosophila S2 cells using pyrGlu-Arg-Thr-Lys-Arg-7-amido-4-methylcoumarin as substrate after 60 mins by spectrofluorometry method. In kind it is cell-based. The method in brief:
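Human recombinant purified furin at 2 units/100 µL (0.54 nM), in 100 mM HEPES pH 7.5, 1 mM CaCl2, 1 mM β-mercaptoethanol, 1.8 mg/mL BSA. His-containing peptides run instead in 20 mM BisTris pH 6.5 with the same additives. Substrate 100 µM, KM 5.04 µM. Inhibitor 1 nM to 10 µM; 60 min at 37°C. Fluorescence ex 370 / em 460 nm. Ki by Morrison equation; triplicate experiments, mean ± SD.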

For assay [3], the species on record is Homo sapiens. Nature of the assay: Selectivity index, ratio of Ki for recombinant human furin expressed in drosophila S2 cells to Ki for recombinant human PACE4 expressed in drosophila S2 cells. Type of assay: cell-based. The method in brief: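 Ratio Ki(furin)/Ki(PACE4). […] PACE4 buffer was BisTris pH 6.5; furin buffer was HEPES pH 7.5, or BisTris pH 6.5 for His peptides. Ki fitted by Morrison equation from three independent experiments.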

The subject of assay [4] is DU-145. Nature of the assay: Antiproliferative activity against human DU145 cells assessed as reduction in metabolic activity at 25 to 100 uM after 72 hrs by MTT assay. Type of assay: functional, cell-based. In a few lines:
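First-pass MTT screen of each library peptide on DU145 cells (RPMI 1640, 5% FBS, 1500 cells/well, poly-L-lysine plates). Peptides added 24 h after seeding at 25, 50 and 100 µM in fresh serum medium for 72 h. MTT 1 mg/mL for 4 h; 2-propanol HCl solubilisation. Activity normalised to water vehicle. Mean ± SEM of at least two independent experiments.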
For orientation: Tetrazolium dyes change colour on reduction, which living cells bring about.

Calls of active or inactive are those of the source. The rule behind the calls is not given here. Peptide text beside a SMILES is read from it. * marks the point of attachment. NH(4-amidinobenzyl) = N=C(N)c1ccc(CN*)cc1

Furin, sequence (P09958 whole entry): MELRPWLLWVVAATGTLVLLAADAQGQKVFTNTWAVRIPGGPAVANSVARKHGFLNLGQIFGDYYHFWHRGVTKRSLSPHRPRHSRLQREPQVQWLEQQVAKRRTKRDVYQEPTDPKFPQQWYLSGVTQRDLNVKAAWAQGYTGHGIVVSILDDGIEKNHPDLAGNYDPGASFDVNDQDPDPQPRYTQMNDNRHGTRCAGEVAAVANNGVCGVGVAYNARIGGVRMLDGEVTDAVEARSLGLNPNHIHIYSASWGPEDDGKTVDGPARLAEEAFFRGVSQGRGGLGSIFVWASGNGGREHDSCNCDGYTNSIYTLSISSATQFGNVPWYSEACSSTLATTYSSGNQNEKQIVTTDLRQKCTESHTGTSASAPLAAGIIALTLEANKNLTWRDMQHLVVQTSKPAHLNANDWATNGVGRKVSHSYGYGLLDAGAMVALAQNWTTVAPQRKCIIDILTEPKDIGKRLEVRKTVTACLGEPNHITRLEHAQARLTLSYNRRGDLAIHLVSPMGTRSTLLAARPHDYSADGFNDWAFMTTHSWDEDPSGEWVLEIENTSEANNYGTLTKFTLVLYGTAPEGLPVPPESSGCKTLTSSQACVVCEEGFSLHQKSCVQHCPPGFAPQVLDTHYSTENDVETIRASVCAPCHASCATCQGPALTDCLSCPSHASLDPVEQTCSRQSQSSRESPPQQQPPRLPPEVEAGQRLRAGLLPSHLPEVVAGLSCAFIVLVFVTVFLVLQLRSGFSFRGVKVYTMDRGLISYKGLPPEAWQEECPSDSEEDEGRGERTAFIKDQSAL

In general, Ki refers to a measure of affinity in units of concentration, obtained from inhibition or displacement. Consider `CC(=O)N[C@@H](CC(C)C)C(=O)N[C@@H](CC(C)C)C(=O)N[C@@H](CC(C)C)C(=O)N[C@@H](C)C(=O)N[C@@H](CCCNC(=N)N)C(=O)N[C@H](C(=O)N[C@@H](CCCCN)C(=O)NCc1ccc(C(=N)N)cc1)C(C)C` (Ac-LLLARVK-{NH(4-amidinobenzyl)}), for which the results for the Ki in assay [1] and in assay [2] were 4 nM and 5 nM, respectively. For the same molecule, in assay [3], the Ratio Ki came out at 1.3. The result in assay [4] was inactive.
With `CC(=O)N[C@@H](CC(C)C)C(=O)N[C@@H](CC(C)C)C(=O)N[C@@H](CC(C)C)C(=O)N[C@@H](CC(=O)O)C(=O)N[C@@H](CCCNC(=N)N)C(=O)N[C@H](C(=O)N[C@@H](CCCCN)C(=O)NCc1ccc(C(=N)N)cc1)C(C)C` (Ac-LLLDRVK-{NH(4-amidinobenzyl)}), the Ki in assay [1] is 400 nM; in assay [2] it was 260 nM. Moreover, the Ratio Ki in assay [3] was 0.6. The outcome in assay [4] was inactive.
With `CC(=O)N[C@@H](CC(C)C)C(=O)N[C@@H](CC(C)C)C(=O)N[C@@H](CC(C)C)C(=O)N[C@@H](CCC(=O)O)C(=O)N[C@@H](CCCNC(=N)N)C(=O)N[C@H](C(=O)N[C@@H](CCCCN)C(=O)NCc1ccc(C(=N)N)cc1)C(C)C` (Ac-LLLERVK-{NH(4-amidinobenzyl)}), the Ki in assay [1] was 46 nM; in assay [2], 38 nM. Moreover, the Ratio Ki in assay [3] turned out to be 0.8. Further, the result in assay [4] was inactive.
Taken in the same sequence, the figures for `CC(=O)N[C@@H](CC(C)C)C(=O)N[C@@H](CC(C)C)C(=O)N[C@@H](CC(C)C)C(=O)NCC(=O)N[C@@H](CCCNC(=N)N)C(=O)N[C@H](C(=O)N[C@@H](CCCCN)C(=O)NCc1ccc(C(=N)N)cc1)C(C)C` (Ac-LLLGRVK-{NH(4-amidinobenzyl)}) were 18 nM, 12 nM, 0.7 and “inactive”.
On the same counts, the results for `CC(=O)N[C@@H](CC(C)C)C(=O)N[C@@H](CC(C)C)C(=O)N[C@@H](CC(C)C)C(=O)N[C@@H](Cc1cnc[nH]1)C(=O)N[C@@H](CCCNC(=N)N)C(=O)N[C@H](C(=O)N[C@@H](CCCCN)C(=O)NCc1ccc(C(=N)N)cc1)C(C)C` (Ac-LLLHRVK-{NH(4-amidinobenzyl)}) are 0.4 nM, 0.9 nM, 2.3 and “inactive”.
For the molecule `CC(=O)N[C@@H](CC(C)C)C(=O)N[C@@H](CC(C)C)C(=O)N[C@@H](CC(C)C)C(=O)N[C@@H](CCCCN)C(=O)N[C@@H](CCCNC(=N)N)C(=O)N[C@H](C(=O)N[C@@H](CCCCN)C(=O)NCc1ccc(C(=N)N)cc1)C(C)C` (Ac-LLLKRVK-{NH(4-amidinobenzyl)}), the results for the Ki in assay [1] and in assay [2] were 2 nM and 0.9 nM, respectively. In addition, the Ratio Ki in assay [3] stood at 0.5. The result in assay [4] was inactive.
On the same counts, the results for `CSCC[C@H](NC(=O)[C@H](CC(C)C)NC(=O)[C@H](CC(C)C)NC(=O)[C@H](CC(C)C)NC(C)=O)C(=O)N[C@@H](CCCNC(=N)N)C(=O)N[C@H](C(=O)N[C@@H](CCCCN)C(=O)NCc1ccc(C(=N)N)cc1)C(C)C` (Ac-LLLMRVK-{NH(4-amidinobenzyl)}) are 3.7 nM, 3.4 nM, 0.9 and “inactive”.
In the case of `CC(=O)N[C@@H](CC(C)C)C(=O)N[C@@H](CC(C)C)C(=O)N[C@@H](CC(C)C)C(=O)N[C@@H](CC(N)=O)C(=O)N[C@@H](CCCNC(=N)N)C(=O)N[C@H](C(=O)N[C@@H](CCCCN)C(=O)NCc1ccc(C(=N)N)cc1)C(C)C` (Ac-LLLNRVK-{NH(4-amidinobenzyl)}), the figures for the Ki in assay [1] and in assay [2] were 1.7 nM and 3 nM, respectively. In addition, the Ratio Ki in assay [3] was determined as 1.8. Besides, in assay [4], the result was inactive.
Taken in the same sequence, the figures for `CC(=O)N[C@@H](CC(C)C)C(=O)N[C@@H](CC(C)C)C(=O)N[C@@H](CC(C)C)C(=O)N1CCC[C@H]1C(=O)N[C@@H](CCCNC(=N)N)C(=O)N[C@H](C(=O)N[C@@H](CCCCN)C(=O)NCc1ccc(C(=N)N)cc1)C(C)C` (Ac-LLLPRVK-{NH(4-amidinobenzyl)}) were 6 nM, 4 nM, 0.7 and “inactive”.
Consider `CC(=O)N[C@@H](CC(C)C)C(=O)N[C@@H](CC(C)C)C(=O)N[C@@H](CC(C)C)C(=O)N[C@@H](CCCNC(=N)N)C(=O)N[C@@H](CCCNC(=N)N)C(=O)N[C@H](C(=O)N[C@@H](CCCCN)C(=O)NCc1ccc(C(=N)N)cc1)C(C)C` (Ac-LLLRRVK-{NH(4-amidinobenzyl)}), for which the Ki stood at 0.2 nM in assay [1] and 0.7 nM in assay [2]. Besides, the Ratio Ki in assay [3] stood at 3.5. Further, the outcome in assay [4] was inactive.
On the same counts, the results for `CC(=O)N[C@@H](CC(C)C)C(=O)N[C@@H](CC(C)C)C(=O)N[C@@H](CC(C)C)C(=O)N[C@@H](CO)C(=O)N[C@@H](CCCNC(=N)N)C(=O)N[C@H](C(=O)N[C@@H](CCCCN)C(=O)NCc1ccc(C(=N)N)cc1)C(C)C` (Ac-LLLSRVK-{NH(4-amidinobenzyl)}) are 2 nM, 4 nM, 2 and “inactive”.
On the same counts, the results for `CC(=O)N[C@@H](CC(C)C)C(=O)N[C@@H](CC(C)C)C(=O)N[C@@H](CC(C)C)C(=O)N[C@H](C(=O)N[C@@H](CCCNC(=N)N)C(=O)N[C@H](C(=O)N[C@@H](CCCCN)C(=O)NCc1ccc(C(=N)N)cc1)C(C)C)[C@@H](C)O` (Ac-LLLTRVK-{NH(4-amidinobenzyl)}) are 2.8 nM, 4.5 nM, 1.6 and “inactive”.
On the same counts, the results for `CC(=O)N[C@@H](CC(C)C)C(=O)N[C@@H](CC(C)C)C(=O)N[C@@H](CC(C)C)C(=O)N[C@@H](Cc1c[nH]c2ccccc12)C(=O)N[C@@H](CCCNC(=N)N)C(=O)N[C@H](C(=O)N[C@@H](CCCCN)C(=O)NCc1ccc(C(=N)N)cc1)C(C)C` (Ac-LLLWRVK-{NH(4-amidinobenzyl)}) are 2.8 nM, 8 nM, 2.9 and “inactive”.
Take `CC(=O)N[C@@H](CC(C)C)C(=O)N[C@@H](CC(C)C)C(=O)N[C@@H](CC(C)C)C(=O)N[C@@H](Cc1ccc(O)cc1)C(=O)N[C@@H](CCCNC(=N)N)C(=O)N[C@H](C(=O)N[C@@H](CCCCN)C(=O)NCc1ccc(C(=N)N)cc1)C(C)C` (Ac-LLLYRVK-{NH(4-amidinobenzyl)}): the Ki in assay [1] was 2 nM; in assay [2] it was 3.1 nM. Besides, the Ratio Ki in assay [3] amounted to 1.6. For the same molecule, the outcome in assay [4] was inactive.
On the same counts, the results for `CSCC[C@H](NC(=O)[C@H](CC(C)C)NC(=O)[C@H](CC(C)C)NC(C)=O)C(=O)N[C@@H](CC(C)C)C(=O)N[C@@H](CCCNC(=N)N)C(=O)N[C@H](C(=O)N[C@@H](CCCCN)C(=O)NCc1ccc(C(=N)N)cc1)C(C)C` (Ac-LLMLRVK-{NH(4-amidinobenzyl)}) are 28 nM, 18 nM, 0.6 and “inactive”.

Source of the values: ChEMBL document CHEMBL4049407, “Positional Scanning Identifies the Molecular Determinants of a High Affinity Multi-Leucine Inhibitor for Furin and PACE4” (J Med Chem, 2017).
